Laboratory results: ChEMBL document CHEMBL4400530, “Synthesis and structure-activity relationship studies of water-soluble β-cyclodextrin-glycyrrhetinic acid conjugates as potential anti-influenza virus agents” (Eur J Med Chem, 2019)
Calls of active or inactive are those of the source. The calls are words filed in the database; no cut-off is given here.

Tests used:
MDCK = experiment: Cytotoxicity against MDCK cells assessed as effect on cell viability at 50 uM measured after 36 hrs by CellTiter-Glo assay; type: cell-based, Canis lupus familiaris; conditions: dog
Procedure, shortened: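 MDCK cells (1 × 10⁴ per well) left to adhere 24 h at 37 °C, 5% CO₂. Medium then replaced with fresh medium containing compound at 50 μM, in triplicate. Controls received medium with 1% DMSO. Plates incubated 36 h at 37 °C, 5% CO₂, then viability read by CellTiter-Glo luminescence.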

Influenza A virus = experiment: Antiviral activity against Influenza A virus (A/WSN/33(H1N1)) infected in MDCK cells assessed as reduction in virus-induced cytopathic effect at 50 uM after 40 hrs by CellTiter-Glo assay; type: functional, organism-based; conditions: A/WSN/1933(H1N1)
Procedure, shortened: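 MDCK cells seeded, grown overnight, then infected with A/WSN/33 (H1N1) at MOI 0.1 in DMEM with 1% FBS, 2 μg/mL TPCK-treated trypsin and test compound (final DMSO 1%). Compounds screened at a single 50 μM concentration. Incubation 40 h, then viability read by CellTiter-Glo luminescence. Oseltamivir positive control, DMSO negative control. Virus stock titres determined in MDCK cells by Reed and Muench.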

| SMILES | Activity (MDCK) | Activity (Influenza A virus) |
| --- | --- | --- |
| CC(=O)OC[C@H]1O[C@@H]2O[C@H]3[C@H](OC(C)=O)[C@@H](OC(C)=O)[C@@H](O[C@H]4[C@H](OC(C)=O)[C@@H](OC(C)=O)[C@@H](O[C@H]5[C@H](OC(C)=O)[C@@H](OC(C)=O)[C@@H](O[C@H]6[C@H](OC(C)=O)[C@@H](OC(C)=O)[C@@H](O[C@H]7[C@H](OC(C)=O)[C@@H](OC(C)=O)[C@@H](O[C@H]8[C@H](OC(C)=O)[C@@H](OC(C)=O)[C@@H](O[C@H]1[C@H](OC(C)=O)[C@H]2OC(C)=O)O[C@@H]8COC(C)=O)O[C@@H]7COC(C)=O)O[C@@H]6COC(C)=O)O[C@@H]5Cn1cc(COCCOCCOCCOCCOCCOCCNC(=O)[C@@]2(C)CC[C@]5(C)CC[C@]6(C)C(=CC(=O)[C@@H]7[C@@]8(C)CC[C@H](O)C(C)(C)[C@@H]8CC[C@]76C)[C@@H]5C2)nn1)O[C@@H]4COC(C)=O)O[C@@H]3COC(C)=O | Non-Toxic | Active |
| CC(=O)OC[C@H]1O[C@@H]2O[C@H]3[C@H](O)[C@@H](O)[C@@H](O[C@H]4[C@H](O)[C@@H](O)[C@@H](O[C@H]5[C@H](O)[C@@H](O)[C@@H](O[C@H]6[C@H](O)[C@@H](O)[C@@H](O[C@H]7[C@H](O)[C@@H](O)[C@@H](O[C@H]8[C@H](O)[C@@H](O)[C@@H](O[C@H]1[C@H](O)[C@H]2O)O[C@@H]8CO)O[C@@H]7CO)O[C@@H]6CO)O[C@@H]5CO)O[C@@H]4CO)O[C@@H]3Cn1cc(CN2CCN(CCNC(=O)[C@@]3(C)CC[C@]4(C)CC[C@]5(C)C(=CC(=O)[C@@H]6[C@@]7(C)CC[C@H](O)C(C)(C)[C@@H]7CC[C@]65C)[C@@H]4C3)CC2)nn1 | Non-Toxic | inactive |
| CC1(C)[C@@H](O)CC[C@]2(C)[C@H]3C(=O)C=C4[C@@H]5C[C@@](C)(C(=O)NCc6cn(C[C@H]7O[C@@H]8O[C@H]9[C@H](O)[C@@H](O)[C@@H](O[C@H]%10[C@H](O)[C@@H](O)[C@@H](O[C@H]%11[C@H](O)[C@@H](O)[C@@H](O[C@H]%12[C@H](O)[C@@H](O)[C@@H](O[C@H]%13[C@H](O)[C@@H](O)[C@@H](O[C@H]%14[C@H](O)[C@@H](O)[C@@H](O[C@H]7[C@H](O)[C@H]8O)O[C@@H]%14CO)O[C@@H]%13CO)O[C@@H]%12CO)O[C@@H]%11CO)O[C@@H]%10CO)O[C@@H]9CO)nn6)CC[C@]5(C)CC[C@@]4(C)[C@]3(C)CC[C@@H]12 | Non-Toxic | Active |
| COC[C@H]1O[C@@H]2O[C@H]3[C@H](OC)[C@@H](OC)[C@@H](O[C@H]4[C@H](OC)[C@@H](OC)[C@@H](O[C@H]5[C@H](OC)[C@@H](OC)[C@@H](O[C@H]6[C@H](OC)[C@@H](OC)[C@@H](O[C@H]7[C@H](OC)[C@@H](OC)[C@@H](O[C@H]8[C@H](OC)[C@@H](OC)[C@@H](O[C@H]1[C@H](OC)[C@H]2OC)O[C@@H]8COC)O[C@@H]7COC)O[C@@H]6COC)O[C@@H]5Cn1cc(CNC(=O)[C@@]2(C)CC[C@]5(C)CC[C@]6(C)C(=CC(=O)[C@@H]7[C@@]8(C)CC[C@H](O)C(C)(C)[C@@H]8CC[C@]76C)[C@@H]5C2)nn1)O[C@@H]4COC)O[C@@H]3COC | Toxic | – |
| CC1(C)[C@@H](O)CC[C@]2(C)[C@H]3C(=O)C=C4[C@@H]5C[C@@](C)(C(=O)Nc6ccc(-c7cn(C[C@H]8O[C@@H]9O[C@H]%10[C@H](O)[C@@H](O)[C@@H](O[C@H]%11[C@H](O)[C@@H](O)[C@@H](O[C@H]%12[C@H](O)[C@@H](O)[C@@H](O[C@H]%13[C@H](O)[C@@H](O)[C@@H](O[C@H]%14[C@H](O)[C@@H](O)[C@@H](O[C@H]%15[C@H](O)[C@@H](O)[C@@H](O[C@H]8[C@H](O)[C@H]9O)O[C@@H]%15CO)O[C@@H]%14CO)O[C@@H]%13CO)O[C@@H]%12CO)O[C@@H]%11CO)O[C@@H]%10CO)nn7)cc6)CC[C@]5(C)CC[C@@]4(C)[C@]3(C)CC[C@@H]12 | Non-Toxic | – |
| CC(=O)OC[C@H]1O[C@@H]2O[C@H]3[C@H](OC(C)=O)[C@@H](OC(C)=O)[C@@H](O[C@H]4[C@H](OC(C)=O)[C@@H](OC(C)=O)[C@@H](O[C@H]5[C@H](OC(C)=O)[C@@H](OC(C)=O)[C@@H](O[C@H]6[C@H](OC(C)=O)[C@@H](OC(C)=O)[C@@H](O[C@H]7[C@H](OC(C)=O)[C@@H](OC(C)=O)[C@@H](O[C@H]8[C@H](OC(C)=O)[C@@H](OC(C)=O)[C@@H](O[C@H]1[C@H](OC(C)=O)[C@H]2OC(C)=O)O[C@@H]8COC(C)=O)O[C@@H]7COC(C)=O)O[C@@H]6COC(C)=O)O[C@@H]5Cn1cc(CO[C@H]2CC[C@]5(C)[C@H]6C(=O)C=C7[C@@H]8C[C@@](C)(C(=O)OCc9ccccc9)CC[C@]8(C)CC[C@@]7(C)[C@]6(C)CC[C@H]5C2(C)C)nn1)O[C@@H]4COC(C)=O)O[C@@H]3COC(C)=O | Non-Toxic | – |
| CC(=O)OC[C@H]1O[C@@H]2O[C@H]3[C@H](OC(C)=O)[C@@H](OC(C)=O)[C@@H](O[C@H]4[C@H](OC(C)=O)[C@@H](OC(C)=O)[C@@H](O[C@H]5[C@H](OC(C)=O)[C@@H](OC(C)=O)[C@@H](O[C@H]6[C@H](OC(C)=O)[C@@H](OC(C)=O)[C@@H](O[C@H]7[C@H](OC(C)=O)[C@@H](OC(C)=O)[C@@H](O[C@H]8[C@H](OC(C)=O)[C@@H](OC(C)=O)[C@@H](O[C@H]1[C@H](OC(C)=O)[C@H]2OC(C)=O)O[C@@H]8COC(C)=O)O[C@@H]7COC(C)=O)O[C@@H]6COC(C)=O)O[C@@H]5Cn1cc(CO[C@H]2CC[C@]5(C)[C@H]6C(=O)C=C7[C@@H]8C[C@@](C)(C(=O)O)CC[C@]8(C)CC[C@@]7(C)[C@]6(C)CC[C@H]5C2(C)C)nn1)O[C@@H]4COC(C)=O)O[C@@H]3COC(C)=O | Non-Toxic | – |
| CC(=O)OC[C@H]1O[C@@H]2O[C@H]3[C@H](OC(C)=O)[C@@H](OC(C)=O)[C@@H](O[C@H]4[C@H](OC(C)=O)[C@@H](OC(C)=O)[C@@H](O[C@H]5[C@H](OC(C)=O)[C@@H](OC(C)=O)[C@@H](O[C@H]6[C@H](OC(C)=O)[C@@H](OC(C)=O)[C@@H](O[C@H]7[C@H](OC(C)=O)[C@@H](OC(C)=O)[C@@H](O[C@H]8[C@H](OC(C)=O)[C@@H](OC(C)=O)[C@@H](O[C@H]1[C@H](OC(C)=O)[C@H]2OC(C)=O)O[C@@H]8COC(C)=O)O[C@@H]7COC(C)=O)O[C@@H]6COC(C)=O)O[C@@H]5Cn1cc(-c2ccc(NC(=O)[C@@]5(C)CC[C@]6(C)CC[C@]7(C)C(=CC(=O)[C@@H]8[C@@]9(C)CC[C@H](O)C(C)(C)[C@@H]9CC[C@]87C)[C@@H]6C5)cc2)nn1)O[C@@H]4COC(C)=O)O[C@@H]3COC(C)=O | Non-Toxic | – |
